Most compounds without a hit are left out; they make up all but 4.1% or so of the library.
CHOP UPR activ = activators of apoptotic arm of unfolded protein response (CHOP). activation, % at 10 µM. actives 0.34% (n = 330,000). AID 449763. CHO-CHOP luciferase reporter, UPR activation, luminescence; percent of tunicamycin response over DMSO baseline;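 active means at 10 µM dose, activation of 40% or more, normalized to positive control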
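Test system: CHO-CHOP cells, stable luciferase reporter of PERK-eIF2a-CHOP signalling | Quantity: 500 CHO-CHOP cells per well | Buffer or medium: F12 plus 10% serum | Compound dosing: 10 µM single point, 0.5% DMSO | Schedule: 6 h compound treatment, 37 °C | Signal: Luciferase luminescence | Control set: Tunicamycin high control, DMSO low control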
Mdm2 MdmX PPI = inhibitors of human Mdm2/MdmX interaction; O15151+Q00987; SaOS-2 split-luciferase Mdm2/MdmX complementation, luminescence; inhibition, % at 8 µM; actives 3% (n = 330,000); AID 485346;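 active means inhibition of at least 50% at 8 µM in the primary screen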
Target sequence (O15151 whole entry, looked up): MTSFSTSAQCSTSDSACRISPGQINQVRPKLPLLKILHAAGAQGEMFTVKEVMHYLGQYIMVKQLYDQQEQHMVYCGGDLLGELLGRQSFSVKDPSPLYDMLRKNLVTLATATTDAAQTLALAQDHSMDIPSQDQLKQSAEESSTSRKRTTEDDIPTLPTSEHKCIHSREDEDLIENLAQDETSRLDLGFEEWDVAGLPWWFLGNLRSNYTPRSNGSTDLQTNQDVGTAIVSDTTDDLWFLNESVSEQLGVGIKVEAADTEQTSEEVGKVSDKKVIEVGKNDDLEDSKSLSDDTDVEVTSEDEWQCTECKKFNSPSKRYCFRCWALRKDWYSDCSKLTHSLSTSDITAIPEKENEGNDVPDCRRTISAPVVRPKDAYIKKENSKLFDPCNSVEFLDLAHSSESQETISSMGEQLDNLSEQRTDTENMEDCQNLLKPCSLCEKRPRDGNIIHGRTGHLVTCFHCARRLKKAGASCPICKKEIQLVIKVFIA
Target sequence (Q00987 whole entry, looked up): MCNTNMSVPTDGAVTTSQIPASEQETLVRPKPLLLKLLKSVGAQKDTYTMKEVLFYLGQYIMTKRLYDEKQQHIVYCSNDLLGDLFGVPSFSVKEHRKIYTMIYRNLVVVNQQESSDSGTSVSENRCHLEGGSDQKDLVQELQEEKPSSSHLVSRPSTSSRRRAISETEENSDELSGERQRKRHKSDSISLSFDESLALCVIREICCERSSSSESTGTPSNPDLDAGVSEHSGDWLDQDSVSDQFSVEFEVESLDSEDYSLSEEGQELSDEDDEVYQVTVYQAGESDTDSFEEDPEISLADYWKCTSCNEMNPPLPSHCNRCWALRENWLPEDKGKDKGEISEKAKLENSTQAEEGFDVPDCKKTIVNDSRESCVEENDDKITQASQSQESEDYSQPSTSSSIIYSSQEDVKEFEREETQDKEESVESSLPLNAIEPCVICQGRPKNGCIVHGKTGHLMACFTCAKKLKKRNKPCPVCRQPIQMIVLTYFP
UPR XBP1 act = activators of adaptive arm of unfolded protein response (XBP1) | CHO-XBP1 luciferase reporter, IRE1-XBP1 UPR activation, luminescence; percent of tunicamycin response, DMSO as zero | activation, % at 20 µM | actives 0.33% (n = 330,000) | AID 463104;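 active means versus positive control, 20 µM dose yields 30% or more activation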
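Material: CHO cell line with stable XBP1 luciferase reporter; buffer or medium: F12 medium containing 10% fetal bovine serum; compound: single point, 20 µM final compound, 1% DMSO; incubation: 6 h treatment, 37 °C; measured by: glow luminescence from Steady-Glo reagent; evaluation: activation, % of tunicamycin; control set: tunicamycin high, DMSO low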
Apaf1 inhib = human Apaf-1 inhibition. O14727. reconstituted apoptosome caspase-3 activity, DEVD-Rh110 fluorescence. inhibition, % at 20 µM. actives 0.71% (n = 330,000). AID 489030; active means inhibition of at least 40% at 20 µM
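Medium: Hepes buffer, pH 7.5 / System: biochemical Apaf-1 apoptosome reconstitution / Measured by: Rh110 fluorescence, excitation 480 nm, emission 540 nm / Times: compound with Apaf-1, dATP, procaspase-3 30 min, then 50 min reaction, room temperature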
UBC13 polyUb = blocks human UBC13 polyubiquitin chain formation; P61088; TR-FRET; inhibition, % at 20 µM; actives 0.47% (n = 330,000); AID 485273; in the data active means inhibition above about 45%, passing the limit was not always enough
Mdm2-MdmX conf = confirmation of human Mdm2/MdmX interaction inhibitors | shares compounds with Mdm2 MdmX PPI | actives 55% (n = 10,000) | Mdm2-MdmX binding, luminescent assay | inhibition, % at 8 µM; in the data active means inhibition above about 40%
Full FLuc ctr = counter-screen for Mdm2/MdmX inhibitors: full-length luciferase; shares compounds with Mdm2 MdmX PPI; SaOS-2 full-length luciferase counterscreen, luminescence; inhibition, % at 8 µM; actives 77% (n = 6,200);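 active means mean inhibition at 8 µM reaching about 37%, which flags the compound as non-specific, limit read from the data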;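 further: p53-null SaOS-2 cells with luciferase driven by a doxycycline-inducible promoter; compound on cells about two nights before reading with doxycycline added after day one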
A number is an active result; n = inactive; x = no result shown.

SMILES	CHOP UPR activ	Mdm2 MdmX PPI	UPR XBP1 act	Apaf1 inhib	UBC13 polyUb	Mdm2-MdmX conf	Full FLuc ctr
O=C(NCc1ccccc1Cl)C(=O)c1cn(CC(=O)N2CCOCC2)c2ccccc12	n	n	n	n	n	x	x
CCN(C(=O)c1cc2c(=O)[nH]c3ccc(C)cc3c2s1)c1ccc(F)cc1	n	n	n	n	n	x	x
CC(C)(C)c1ccc(C(=O)NCCOc2ccccc2F)cc1	n	62.4	n	n	n	73.1	148.4
CCN(CC)c1ccc2c(c1)OC(N)=C(C#N)C2c1cccnc1 (stereo unspecified)	n	66	n	n	n	60	92
Cc1ccc(-c2ccc(/C=N/c3ncn[nH]3)o2)cc1Cl	n	n	n	n	n	x	x
COC(=O)c1ccc(C(c2c(C)[nH][nH]c2=O)c2c(C)[nH][nH]c2=O)cc1	n	n	n	n	n	x	x
CCOC(=O)N1C2=NC(C(=O)OC)=C(C(=O)OC)[C@@H]3N(C)c4ccc(OC)cc4[C@]23C[C@H]1C(=O)OC	n	n	n	n	n	x	x
CCN1C(=O)C(O)(C2COC(C)(C)CC2=O)c2cc(Br)ccc21 (stereo unspecified)	n	54.9	n	n	n	52.0	67.9
CC(=O)Nc1ccc(NS(=O)(=O)c2cn(C)c(=O)n(C)c2=O)cc1	n	n	n	n	n	x	x
CCCN(CC(=O)Nc1ccccc1OC)C(=O)CSC(=S)N1CCCC1	n	n	n	n	n	x	x
Cc1cc(C)nc(-n2nc(C)cc2NC(=O)c2cccc(S(=O)(=O)N(C)C)c2)n1	n	n	n	n	n	x	x
COc1cc(O)c2c(c1)OC(C)(C)CC2=O	n	n	n	n	n	x	x
COc1cc(OC)cc(-c2nnc(NC(=O)CCS(=O)(=O)c3ccc(C)cc3)o2)c1	n	51	n	n	n	61	72
CCN(CC)CCCN=Cc1c(O)n(Cc2ccccc2)c(=O)c2ccccc12	n	n	n	n	n	x	x
C[C@@H]1CN([C@@H](C)CO)C(=O)Cc2cc(NS(=O)(=O)c3ccccc3)ccc2O[C@H]1CN(C)Cc1ccncc1	n	n	n	n	n	x	x
C/C(=N\NC(=O)c1cccnc1)c1ccc(OC2OCCOC2Oc2ccc(/C(C)=N/NC(=O)c3cccnc3)cc2)cc1 (stereo unspecified)	n	n	n	n	n	x	x
Cc1ccc(C(=O)OCC(=O)NC(C)C2CC3CCC2C3)cc1N (stereo unspecified)	n	n	n	n	n	x	x
CSc1nc(Oc2ccc3ccccc3c2)c2sccc2n1	n	55	n	n	n	67	43
COC(=O)c1ccccc1S(=O)(=O)NNC(=O)Nc1ccccc1	n	68.9	n	n	n	49.5	74.7
Cc1ccc2oc(=O)c3cnn(CC(=O)Nc4cc(-c5cccc(F)c5)no4)c3c2c1	n	74	n	n	n	n	x
Cc1ccc(C)c(N2CCN(C(=O)C3CCCN(c4ncnc5c4nc4n5CCCCC4)C3)CC2)c1 (stereo unspecified)	n	n	n	n	n	x	x
CC1CCN(CCCNC(=O)C2CCCN(c3ncnc4c3nc3n4CCCCC3)C2)CC1 (stereo unspecified)	n	n	n	n	n	x	x
O=C1N(c2ccccc2C(F)(F)F)O[C@@]1(c1ccccc1)C1CCCC1	n	77	n	n	n	51	56
Oc1ccc(CN2CCCCC2)c2cccnc12	n	n	n	n	n	x	x
CCN(CC)c1ccc(/C=N/NC(=O)CCC(=O)NCc2ccccc2)c(O)c1	n	71.4	n	n	n	76.1	n
SMILES	CHOP UPR activ	Mdm2 MdmX PPI	UPR XBP1 act	Apaf1 inhib	UBC13 polyUb	Mdm2-MdmX conf	Full FLuc ctr
C[C@@H]1CN([C@H](C)CO)C(=O)c2cc(NS(=O)(=O)c3ccc(F)cc3)ccc2O[C@@H]1CN(C)Cc1ccc(Cl)c(Cl)c1	n	78	n	n	n	57	50
C=CCN1c2ccccc2[C@]23C[C@@H](C(=O)OC)N(C(=O)OCC)C2=NC(C(=O)OC)=C(C(=O)OC)[C@H]13	n	n	n	n	n	x	x
O=C(NCCCCNC(=O)c1ccc(Br)cc1)c1ccc(Br)cc1	n	77	n	n	n	n	x
CC(=O)NC(c1ccc(Cl)cc1Cl)c1ccc2cccnc2c1O (stereo unspecified)	n	68	n	n	n	87	54
COc1ccc(/C=C2/SC(=S)N(CCCC(=O)Nc3ccc(O)cc3)C2=O)cc1OC	n	90	n	n	n	48	n
CN1CCN(S(=O)(=O)c2ccc(NC(=O)COc3ccccc3Cl)cc2)CC1	n	n	n	n	n	x	x
CCCCn1c(O)c(N=NC(=O)c2ccncc2)c2cc(Br)ccc21	n	64	n	n	n	40	63
Cc1cc(N2CCN(C)CC2)nc2ccc(NC(=O)c3ccc4c(c3)OCO4)cc12	n	55	n	n	n	n	x
CCCCCCC[C@@H](C/C=C/CCC(=O)N(C)C/C(=C/Cl)C/C(=C\C(=O)N1C[C@H](O)CC1=O)OC)OC	n	n	n	n	n	x	x
O=C(Nc1ccc(Cl)cc1)c1cc2c(cc1O)[nH]c1ccccc12	n	97.3	n	n	n	92.7	58.5
S=C(Nc1ccccc1)Nc1nc2ccccc2n1CCOc1ccc(Br)cc1	n	95.3	n	n	n	n	x
N=c1c2c(-c3ccccc3)c(-c3ccccc3)n(Cc3ccco3)c2ncn1CCN1CCOCC1	n	55	n	n	n	n	x
Cc1ccc(/C=N/Nc2nncc(-c3ccccc3)n2)o1	n	n	n	n	n	x	x
COc1cccc(C(=O)Nc2nnc(-c3ccc(Cl)cc3)o2)c1	n	n	n	n	n	x	x
CN(C)c1nc(-c2ccccc2)nc(-c2ccc(Cl)cc2)c1C#N	n	n	n	n	n	x	x
CCCCCCC[C@@H](C/C=C/CCC(=O)N(C)C/C(=C/Cl)C/C(=C\C(=O)N1CC(OC)=CC1=O)OC)OC	n	60.4	n	n	n	n	x
O=C(CSc1nc2nn(-c3ccccc3)c(=O)c-2c2n1CCCCC2)Nc1ccc(F)c(F)c1	n	55	n	n	n	n	x
CC(C)(C)c1ccc(OCC(=O)N/N=C/c2cc(Br)ccc2OC(=O)c2ccco2)cc1	n	82	n	n	n	79	n
N/C(=N\OCc1ccc([N+](=O)[O-])cc1)c1ccccn1	n	76	n	n	n	67	44
COc1ccccc1N(C1=NCCCS1)S(=O)(=O)c1ccc(C(C)(C)C)cc1	n	n	n	n	n	x	x
CCCC(NCC(O)COc1ccc(-c2ccccc2)cc1)c1ccccc1 (stereo unspecified)	n	100.3	n	n	n	56.5	60.4
